An excerpt weighted towards active compounds, which were near 7.2% of everything screened.
M1 ag: M1 muscarinic receptor agonism; CHO-M1 cells, Fluo-4 calcium fluorescence, agonist mode; active compounds read high; B-score at 10 µM; 3% of 64,000 active; AID 626;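 active = fluorescence rise, raw or as B-score row- and column-corrected plate score, outside the 99.7% band of its plate's samples, either direction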
M1 antagonist: blocks the rat M1 muscarinic receptor response to acetylcholine; P08482; CHO-M1 cells, Fluo-4 calcium, ACh EC80 antagonist mode; active compounds read low; B-score at 10 µM; 3.4% of 64,000 active;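 active = calcium fluorescence response, raw or row-and-column corrected B-score, differing from the plate sample mean either way at a set confidence level, mostly lower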
Target sequence (P08482 whole entry, looked up): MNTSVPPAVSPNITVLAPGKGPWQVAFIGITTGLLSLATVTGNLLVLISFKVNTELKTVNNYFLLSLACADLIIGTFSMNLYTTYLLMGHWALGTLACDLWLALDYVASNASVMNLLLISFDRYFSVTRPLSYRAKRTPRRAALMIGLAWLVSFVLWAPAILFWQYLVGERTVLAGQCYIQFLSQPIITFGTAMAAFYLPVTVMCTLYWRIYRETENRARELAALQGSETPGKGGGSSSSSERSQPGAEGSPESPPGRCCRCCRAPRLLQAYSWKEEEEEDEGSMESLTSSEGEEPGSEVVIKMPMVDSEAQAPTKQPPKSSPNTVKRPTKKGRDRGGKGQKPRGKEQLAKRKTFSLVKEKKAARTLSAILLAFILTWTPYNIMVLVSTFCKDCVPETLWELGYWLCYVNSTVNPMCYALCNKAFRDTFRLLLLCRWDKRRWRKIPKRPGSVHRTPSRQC
BAP1 inh: human BAP1 deubiquitinase inhibition; Q92560; recombinant BAP1, Ub-AMC hydrolysis fluorescence kinetic; active compounds read low; calls only at 20 µM; 0.48% of 72,000 active;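 active = activity remaining at or below 50% of control, provided the compound also passes the data quality filters; inactive = the rest, including low values that fail the filters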;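 also: 100% = DMSO wells rate and 0% = substrate alone blank rate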
hDAT+cocaine: human DAT dopamine uptake with cocaine, either direction; Q01959; LLC-PK1 hDAT cells, [14C]-dopamine uptake with cocaine IC80; actives deviate in either direction; B-score at 10 µM; 1.3% of 110,000 active; AID 449768;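 active = Z score or B-score, a plate-position-corrected score, falls beyond the plate's 99.7% confidence bounds, in either direction; inactive = both scores lie inside the 99.7% bounds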;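 also: scored against the spread of the other compound wells on the same plate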
D1 mod: allosteric modulators of human D1 dopamine receptor | P21728 | HEK293 D1, CRE-luciferase, dopamine EC30 potentiation; actives deviate in either direction | B-score at 10 µM | 5.9% of 58,000 active | AID 641;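 active = luminescence count or its row- and column-corrected plate score outside the 99.7% band of the plate's sample wells, on either side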
HEK293 NFkB inh: inhibitors of the PMA/ionomycin-induced NF-kB reporter in HEK293 cells; HEK-293 NF-kB luciferase reporter, luminescence; inhibition, % at 3 µM; 0.21% of 62,000 active;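 active = inhibition above the mean of all tested compounds plus 3 SD, cut at about 40% in these data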;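 also: 0% = stimulated DMSO wells and 100% = 10 µM reference inhibitor 5653914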
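System – HEK-293 cells with stable firefly luciferase reporter driven by four HIV NF-kB elements · Doses – one dose, 3 µM · Schedule – 1 h compound pre-incubation, 16 h PMA/ionomycin at 37 °C · Technique – luminescence from luciferase substrate reagent · Measure – percent inhibition normalized per plate to DMSO and reference-inhibitor controls · Replicates – tested once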
D1 PAM confirm: confirmation of human D1 dopamine receptor allosteric modulators | shares compounds with D1 mod | HEK293 D1 CRE-luciferase, dopamine EC30 potentiation; active compounds read high | luminescence at 10 µM | 88% of 2,200 active | AID 642;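 active = luminescence in either of two replicates above the same-plate mean plus 3 SD of the low-dose dopamine control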
D1 no dopamine: activates D1 CRE-luciferase signal without dopamine present | HEK293 D1 CRE-luciferase, luminescence, no dopamine; active compounds read high | 0.8% of 1,900 active | luminescence at 10 µM | shares compounds with D1 mod | AID 646; in the data active = luminescence above about 3900
Isoprot counter: counter-screen for D1 modulators: isoproterenol response in HEK293 cells | shares compounds with D1 mod | HEK293 D1 CRE-luciferase, isoproterenol EC30 counter-screen | calls only at 10 µM | 63% of 2,200 active | AID 647;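 active = luminescence in either replicate above plate mean of wells with a partly effective reference agonist dose plus 3 SD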;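 also: isoproterenol raises cAMP through native beta-adrenoceptor Gs so signal bypasses D1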
Numbers without * were called inactive; i = inactive; · = not tested or not shown; + = active, no number.

SMILES	M1 ag	M1 antagonist	BAP1 inh	hDAT+cocaine	D1 mod	HEK293 NFkB inh	D1 PAM confirm	D1 no dopamine	Isoprot counter
O=S(=O)(c1cccs1)N1CN(CC2CCCO2)c2nc3ccccc3nc21 (centres undefined)	0.053	-0.1	i	-1.1	·	3	·	·	·
N#Cc1nc(-c2ccco2)oc1N1CCCC1	-1	0.39	·	-0.62	4*	18	11548*	·	+
Cc1ccc(C(=O)Nc2ccccc2N2CCN(C(=O)C(C)C)CC2)cc1	0.31	-0.69	i	0.45	0.19	-3	·	·	·
CCCCOc1nc(N)nc(-c2ccccc2)n1	0.98	0.15	i	-0.67	15*	5	19712*	1784	+
N#CC1=C(N)Oc2nc(-c3ccccc3)[nH]c2C1c1cccnc1 (centres undefined)	-0.033	1.1	i	1.8	5.1*	27	8448*	1564	i
C#Cc1ccc([C@@H]2C=C(C(=O)N3CCN(Cc4ccccc4)CC3)O[C@H](OCC)[C@H]2CCCO)cc1	·	·	·	1	·	·	·	·	·
Cc1cc(-c2nc3ccccc3o2)c2ccccc2n1	0.34	-0.29	i	0.87	15*	-8	14660*	·	+
O=C(Nc1nc2c(s1)COc1ccccc1-2)c1cccs1	-1.3	-0.25	i	0.79	0.89	-8	·	·	·
Cc1ccccc1OCC(O)Cn1c(NCCN(C)C)nc2c1c(=O)n(C)c(=O)n2C (centres undefined)	0.043	-1.1	i	·	8.2*	16	4948	1480	i
O=C(c1ccccc1Cl)N1CCN(c2ccc([N+](=O)[O-])cc2C(F)(F)F)CC1	·	·	i	·	·	·	·	·	·
CCCCOc1ccc(S(=O)(=O)NNC(=O)C2Cc3c(ccc4ccccc34)O2)cc1 (centres undefined)	·	·	·	-0.075	·	·	·	·	·
Cc1ccc2nc(Nc3ccccc3)c(/C=N/O)c(=O)n2c1	-0.74	1.1	i	0.36	10*	6	17088*	1488	+
CC(C)Cc1nc(N2CCN(C(=O)c3ccco3)CC2)c(C#N)c2c1CCC2	0.25	0.11	i	1.2	7.5*	·	12548*	1660	+
CC1=C(C(=O)OC2CCCCCCC2)C(c2cccc(Oc3ccccc3)c2)NC(=O)N1 (centres undefined)	·	·	i	·	·	·	·	·	·
Cc1c(C#N)c2ccccc2n1CC(=O)NCC1CCCO1 (centres undefined)	-2	-0.14	i	-0.15	3.8*	16	5268	1692	i
CC(C)c1cc(N2CCN(C(=O)c3ccco3)CC2)n2c(nc3ccccc32)c1C#N	2.1	-0.88	i	0.1	6*	22	8868*	·	+
COC(=O)c1sc2ccccc2c1NC(=O)c1ccc(S(=O)(=O)N2CC(C)OC(C)C2)cc1 (centres undefined)	·	·	i	·	·	·	·	·	·
FC(F)(F)c1cc(-c2ccccc2)nc(NCC2CCCO2)n1 (centres undefined)	1.5	-0.22	·	0.53	·	7	·	·	·
O=C(Cn1cc2c(n1)CCCCC2)NCCCN1CCOCC1	-0.14	-0.53	i	-0.43	2.6*	7	5840	1452	i
O=C(COC(=O)c1cccs1)NCCN1C(=O)CSC1=O	·	·	i	-0.64	-0.66	7	·	·	·
Cc1cccc2cc(CN(CC3CCCO3)C(=O)c3cnccn3)c(=O)[nH]c12 (centres undefined)	0.057	0.41	i	0.66	0.32	18	·	·	·
CC(C)n1c(SCC(=O)Nc2ccc3c(c2)OCO3)nc2c1c(=O)n(C)c(=O)n2C	0.59	-0.096	i	-0.17	9.1*	3	7904*	1376	+
FC(F)(F)c1cccc(-c2ccc(-c3csnn3)o2)c1	-0.0034	-0.0059	·	-0.22	24*	20	5424	1700	i
O=C(Nc1cccnc1)c1ccccc1Oc1ccccc1	-0.38	-0.43	i	-0.13	6.3*	-2	15336*	1584	+
COc1ccc(C(=O)Nn2c(C)ccc2C)cc1OC	0.11	-0.23	i	0.02	9.6*	18	11780*	1660	+
SMILES	M1 ag	M1 antagonist	BAP1 inh	hDAT+cocaine	D1 mod	HEK293 NFkB inh	D1 PAM confirm	D1 no dopamine	Isoprot counter
CCOc1ccc(C(=O)OCc2nnc(-c3cccs3)o2)cc1OC	-1.3	0.018	i	0.56	15*	17	16352*	1560	+
CC(=O)c1ccc(NC(=NS(=O)(=O)c2ccc(C)cc2)c2ccccc2)cc1	·	·	i	·	·	·	·	·	·
COc1cccc(C=Nc2cccc(NC(=O)c3ccc(F)cc3)c2)c1O	·	·	i	·	·	·	·	·	·
CC(=O)C1=C(O)C(=O)N(CC2CCCO2)C1c1ccccc1 (centres undefined)	·	·	i	·	·	·	·	·	·
O=C(Nc1ccc(NC(=O)c2cccnc2)cc1)c1ccc(Br)cc1	·	·	i	·	·	·	·	·	·
CCOc1ccc(NC(=O)C(C)Sc2nnnn2C)cc1 (centres undefined)	0.036	0.057	i	-0.31	0.97	4	·	·	·
Cc1nc(NCC2CCCO2)[nH]c(=O)c1CCC(C)C (centres undefined)	-0.41	0.61	i	0.93	0.62	0	·	·	·
CCOC(=O)N1CCC(N2Cc3cccc(C(=O)NCc4ccccc4OC)c3C2=O)CC1	·	·	i	2	4.9*	9	7800	1720	i
CCCN1Cc2cccc(C(=O)NCc3cccs3)c2C1=O	-0.035	-0.3	i	0.46	18*	-3	24472*	1580	+
Cn1c(=O)c2c(nc(NCc3ccco3)n2CC(O)COc2ccccc2)n(C)c1=O (centres undefined)	1.6	-0.014	i	·	-1.2	2	·	·	·
CCC1(CC)Cc2ccccc2-c2nc(CN3CCOCC3)[nH]c(=O)c21	0.43	-0.1	i	0.18	18*	0	22860*	1804	+
CC1=CC(C)(C)N=C(NC#N)N1	·	·	i	0.091	3.8*	-7	9044*	1768	i
Cc1ccccc1Cn1ccc(NC(=O)c2cnn3c2NC(c2ccccc2)CC3C(F)(F)F)n1 (centres undefined)	·	·	·	0.45	·	·	·	·	·
O=C(OCn1nnc2ccccc2c1=O)C1CCN(S(=O)(=O)c2cccs2)CC1	0.022	-0.0094	i	-1.6	4*	11	11392*	1780	i
CCOC(=O)c1sc(=NC(=O)c2cccc(OC)c2)n(C)c1C	0.0033	-0.24	i	-0.32	0.55	-28	·	·	·
CC1Cc2nc(SCC(N)=O)n(Cc3ccccc3)c(=O)c2S1 (centres undefined)	0.27	-0.73	i	-0.42	2.2	5	·	·	·
CC(C)CCSc1nc2c(c(=O)[nH]c(=O)n2C)n1CCC(C)C	·	·	i	·	·	·	·	·	·
Cn1c(CSc2ncccn2)nnc1SCC(=O)N1CCCc2ccccc21	0.021	-0.72	i	·	0.45	23	·	·	·
CCOc1nc(C)ccc1-c1noc(-c2ccncc2)n1	0.83	0.35	i	2	18*	5	11268*	1692	+
COc1cc2c(cc1OC)C1=C(C#N)COCN1CC2	-0.4	0.31	i	-0.7	15*	21	9624*	1768	+
O=C(NC1CCSC1=O)c1ccc([N+](=O)[O-])o1 (centres undefined)	·	·	i	·	·	·	·	·	·
CCC(=O)N1CCc2cc(OC)c(OC)cc2C1COc1ccc(C(=O)OC)cc1 (centres undefined)	0.48	-0.006	i	0.22	15*	15	20996*	3492	+

High-throughput results (PubChem)
